Measured values from ChEMBL document CHEMBL3616437, “Thiazole compounds with activity against Cryptococcus gattii and Cryptococcus neoformans in vitro” (Eur J Med Chem, 2015).
≈ marks a conversion by molar mass, not a printed value.

Assays:
[1] = system: Cryptococcus gattii species complex; experiment: Ratio of compound MIC for Cryptococcus gattii LMM818 in presence of amphotericin B to compound MIC for Cryptococcus gattii LMM818 in absence of amphotericin B by checkerboard microtiter test; assay type: functional, Cryptococcus bacillisporus
Outline: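 Checkerboard microdilution: eight two-fold dilutions of test compound (0.11 to 15.6 µM) crossed with amphotericin B (0.025 to 3.9 µM, in DMSO) or fluconazole (0.48 to 62.5 µM, in water). Inoculum per CLSI M27-A3 in RPMI-MOPS pH 7.0, 1-5 x10^3 cells/mL. Growth 48 to 72 h. Effective MIC is the combination concentration giving complete inhibition. FICs derived from MICs in combination versus alone.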

[2] = Selectivity index, ratio of IC50 for African green monkey Vero cells to MIC for Cryptococcus neoformans ATCC 24067; assay type: toxicity, cell-based
[3] = system: Cryptococcus gattii species complex; experiment: Antifungal activity against Cryptococcus gattii 1913ER after 48 to 72 hrs by broth microdilution method; assay type: functional, Cryptococcus bacillisporus
Outline: (§1)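 CLSI M27-A3 broth microdilution in RPMI with L-glutamine, buffered to pH 7.0 with 0.165 M MOPS. Colonies grown twice on SDA, 48 h at 35°C. Inoculum set to 70% transmittance at 530 nm, then diluted to 1-5 x10^3 cells/mL. Test agents dissolved in DMSO, serially diluted, tested at 0.1 to 62.5 µM. Plates held at 35°C for 48-72 h. MIC is the lowest concentration giving an optically clear well, read visually against drug-free growth controls.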

[4] = system: Cryptococcus neoformans; experiment: Antifungal activity against Cryptococcus neoformans CN31 after 48 to 72 hrs by broth microdilution method; assay type: functional
Outline: (§2)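 CLSI M27-A3 broth microdilution. Isolates subcultured twice on SDA, 48 h at 35°C. Saline suspension adjusted to 70% transmittance at 530 nm, then diluted to 1-5 x10^3 cells/mL in RPMI with L-glutamine, 0.165 M MOPS, pH 7.0. Compounds in DMSO, tested at […]. 35°C for 48-72 h. MIC read visually as the lowest concentration giving an optically clear well.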

[5] = system: Cryptococcus neoformans; experiment: Antifungal activity against Cryptococcus neoformans VM-MCMMPI after 48 to 72 hrs by broth microdilution method; assay type: functional; outline: as §2
[6] = system: Cryptococcus neoformans; experiment: Antifungal activity against Cryptococcus neoformans 27JF after 48 to 72 hrs by broth microdilution method; assay type: functional; outline: as §2
[7] = system: Cryptococcus neoformans; experiment: Antifungal activity against Cryptococcus neoformans WP after 48 to 72 hrs by broth microdilution method; assay type: functional; outline: as §2
[8] = system: Vero; experiment: Cytotoxicity against African green monkey Vero cells assessed as cell viability measured after 48 hrs by MTT assay; assay type: cell-based; conditions: Chlorocebus sabaeus
Outline: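 VERO cells in D-MEM with 5% FBS, used up to 20 passages. Seeded 1 x 10^4 cells/well, pre-incubated 24 h at 37°C. Exposed 48 h at 37°C, 5% CO2, to eight nonserial dilutions from 100 to 0.0128 µM, with 0.5% DMSO control. MTT reduction read-out, corrected for background and blank. IC50 reported as median with 95% CI. Triplicate, two independent experiments.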

[9] = system: Cryptococcus gattii species complex; experiment: Antifungal activity against Cryptococcus gattii L24/01 after 48 to 72 hrs by broth microdilution method; assay type: functional, Cryptococcus bacillisporus; outline: as §1
[10] = system: Cryptococcus gattii species complex; experiment: Antifungal activity against Cryptococcus gattii 547/OTTI-97-PI-10 after 48 to 72 hrs by broth microdilution method; assay type: functional, Cryptococcus bacillisporus; outline: as §1
[11] = system: Cryptococcus neoformans; experiment: Antifungal activity against Cryptococcus neoformans ATCC 62066 after 48 to 72 hrs by broth microdilution method; assay type: functional
[12] = Selectivity index, ratio of IC50 for C57BL/6 mouse peritoneal macrophages to MIC for Cryptococcus neoformans ATCC 24067
Outline: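 SI = IC50/MIC. Thioglycollate-elicited peritoneal macrophages from C57BL/6 mice are seeded at 1 x 10^5/well. They are exposed for 48 h at 37°C to eight concentrations from 100 to 0.0128 µM. Viability read by MTT versus 0.5% DMSO control, triplicate in two experiments.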

[13] = Cytotoxicity against C57BL/6 mouse peritoneal macrophages assessed as cell viability measured after 48 hrs by MTT assay; assay type: cell-based; conditions: C57BL/6, Peritoneal macrophage cell
Outline: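 Thioglycollate-elicited peritoneal macrophages from male C57BL/6 mice, 6–8 weeks old, in RPMI with 10% FBS. Seeded 1 x 10^5 cells/well, pre-incubated 24 h at 37°C. Exposed 48 h at 37°C, 5% CO2, to eight nonserial dilutions from 100 to 0.0128 µM, with 0.5% DMSO control. MTT read-out, % inhibition versus DMSO control. IC50 reported as median with 95% CI. Triplicate, two independent experiments.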

[14] = system: Cryptococcus gattii species complex; experiment: Antifungal activity against Cryptococcus gattii 196L/03 after 48 to 72 hrs by broth microdilution method; assay type: functional, Cryptococcus bacillisporus; outline: as §1
[15] = system: Cryptococcus neoformans; experiment: Antifungal activity against Cryptococcus neoformans ATCC 28957 after 48 to 72 hrs by broth microdilution method; assay type: functional; outline: as §2
[16] = system: Cryptococcus gattii species complex; experiment: Antifungal activity against Cryptococcus gattii LMM818 after 48 to 72 hrs by broth microdilution method; assay type: functional, Cryptococcus bacillisporus; outline: as §1
[17] = system: Cryptococcus bacillisporus; experiment: Antifungal activity against Cryptococcus gattii ATCC 32608 after 48 to 72 hrs by broth microdilution method; assay type: functional; outline: as §1
[18] = system: Cryptococcus gattii species complex; experiment: Antifungal activity against Cryptococcus gattii L28/02 after 48 to 72 hrs by broth microdilution method; assay type: functional, Cryptococcus bacillisporus; outline: as §1
[19] = system: Cryptococcus neoformans; experiment: Antifungal activity against Cryptococcus neoformans F10 after 48 to 72 hrs by broth microdilution method; assay type: functional; outline: as §2
[20] = system: Cryptococcus neoformans; experiment: Antifungal activity against Cryptococcus neoformans ATCC 24067 after 48 to 72 hrs by broth microdilution method; assay type: functional; outline: as §2
[21] = system: Cryptococcus gattii species complex; experiment: Antifungal activity against Cryptococcus gattii 23/10993 after 48 to 72 hrs by broth microdilution method; assay type: functional, Cryptococcus bacillisporus; outline: as §1
[22] = system: Cryptococcus neoformans; experiment: Antifungal activity against Cryptococcus neoformans 5396 after 48 to 72 hrs by broth microdilution method; assay type: functional; outline: as §2
[23] = system: Cryptococcus gattii species complex; experiment: Antifungal activity against Cryptococcus gattii ICB181 after 48 to 72 hrs by broth microdilution method; assay type: functional, Cryptococcus bacillisporus; outline: as §1
[24] = system: Cryptococcus neoformans; experiment: Antifungal activity against Cryptococcus neoformans LMM820 after 48 to 72 hrs by broth microdilution method; assay type: functional; outline: as §2
[25] = system: Cryptococcus gattii species complex; experiment: Antifungal activity against Cryptococcus gattii 135L/03 after 48 to 72 hrs by broth microdilution method; assay type: functional, Cryptococcus bacillisporus; outline: as §1
[26] = system: Cryptococcus gattii species complex; experiment: Antifungal activity against Cryptococcus gattii L27/01 after 48 to 72 hrs by broth microdilution method; assay type: functional, Cryptococcus bacillisporus; outline: as §1
[27] = system: Cryptococcus neoformans; experiment: Antifungal activity against Cryptococcus neoformans 28JF after 48 to 72 hrs by broth microdilution method; assay type: functional; outline: as §2
[28] = system: Cryptococcus neoformans; experiment: Antifungal activity against Cryptococcus neoformans 96806 after 48 to 72 hrs by broth microdilution method; assay type: functional; outline: as §2

C(=N\Nc1nc(-c2ccccc2)cs1)/C1CCCCC1
fractional inhibitory concentration index (FICI) [1]: 2.58
selectivity ratio [2]: 111
MFC [3]: 7.8 µM (≈ 2.23 µg/mL)
MIC [3]: 1.4 µM (≈ 0.4 µg/mL)
MFC [4]: 1.9 µM (≈ 0.542 µg/mL)
MIC [4]: 1.4 µM (≈ 0.4 µg/mL)
MFC [5]: 3.9 µM (≈ 1.11 µg/mL)
MIC [5]: 1.4 µM (≈ 0.4 µg/mL)
MFC [6]: 7.8 µM (≈ 2.23 µg/mL)
MIC [6]: 2.4 µM (≈ 0.685 µg/mL)
MFC [7]: 3.9 µM (≈ 1.11 µg/mL)
MIC [7]: 2.2 µM (≈ 0.628 µg/mL)
IC50 [8]: > 100 µM
MFC [9]: 3.9 µM (≈ 1.11 µg/mL)
MIC [9]: 1.4 µM (≈ 0.4 µg/mL)
MFC [10]: 7.8 µM (≈ 2.23 µg/mL)
MIC [10]: 1.9 µM (≈ 0.542 µg/mL)
MFC [11]: 7.8 µM (≈ 2.23 µg/mL)
MIC [11]: 1.2 µM (≈ 0.342 µg/mL)
Ratio [12]: 111
IC50 [13]: > 100 µM
MFC [14]: 3.9 µM (≈ 1.11 µg/mL)
MIC [14]: 1.4 µM (≈ 0.4 µg/mL)
MFC [15]: 7.8 µM (≈ 2.23 µg/mL)
MIC [15]: 1.2 µM (≈ 0.342 µg/mL)
MFC [16]: 3.9 µM (≈ 1.11 µg/mL)
MIC [16]: 2.2 µM (≈ 0.628 µg/mL)
MFC [17]: 1.9 µM (≈ 0.542 µg/mL)
MIC [17]: 1.4 µM (≈ 0.4 µg/mL)
MFC [18]: 7.8 µM (≈ 2.23 µg/mL)
MIC [18]: 1.9 µM (≈ 0.542 µg/mL)
MFC [19]: 3.9 µM (≈ 1.11 µg/mL)
MIC [19]: 1.7 µM (≈ 0.485 µg/mL)
MIC [20]: 0.9 µM (≈ 0.257 µg/mL)
MFC [21]: 7.8 µM (≈ 2.23 µg/mL)
MIC [21]: 1.9 µM (≈ 0.542 µg/mL)
MFC [22]: 1.9 µM (≈ 0.542 µg/mL)
MIC [22]: 1.4 µM (≈ 0.4 µg/mL)
MFC [23]: 3.9 µM (≈ 1.11 µg/mL)
MIC [23]: 0.7 µM (≈ 0.2 µg/mL)
MFC [24]: 1.9 µM (≈ 0.542 µg/mL)
MIC [24]: 1.7 µM (≈ 0.485 µg/mL)
MFC [25]: 3.9 µM (≈ 1.11 µg/mL)
MIC [25]: 1.9 µM (≈ 0.542 µg/mL)
MFC [26]: 1.9 µM (≈ 0.542 µg/mL)
MIC [26]: 1 µM (≈ 0.285 µg/mL)
MFC [27]: 7.8 µM (≈ 2.23 µg/mL)
MIC [27]: 2.7 µM (≈ 0.771 µg/mL)
MFC [28]: 3.9 µM (≈ 1.11 µg/mL)
MIC [28]: 1.9 µM (≈ 0.542 µg/mL)
